Data reported in ChEMBL document CHEMBL3351625, “Ethyl 2-(benzylidene)-7-methyl-3-oxo-2,3-dihydro-5H-thiazolo[3,2-a]pyrimidine-6-carboxylate analogues as a new scaffold for protein kinase casein kinase 2 inhibitor” (Bioorg Med Chem, 2014).
Activity calls are given as the source filed them. The calls are words filed in the database; no cut-off is given here.

Experiments:
[1] = target: Mitogen-activated protein kinase 1 (Homo sapiens) (UniProt P28482); assay: Inhibition of human MAPK2 assessed as residual activity at 10 uM by KinaseProfiler assay
Sequence of Mitogen-activated protein kinase 1 (Homo sapiens) (P28482 whole entry): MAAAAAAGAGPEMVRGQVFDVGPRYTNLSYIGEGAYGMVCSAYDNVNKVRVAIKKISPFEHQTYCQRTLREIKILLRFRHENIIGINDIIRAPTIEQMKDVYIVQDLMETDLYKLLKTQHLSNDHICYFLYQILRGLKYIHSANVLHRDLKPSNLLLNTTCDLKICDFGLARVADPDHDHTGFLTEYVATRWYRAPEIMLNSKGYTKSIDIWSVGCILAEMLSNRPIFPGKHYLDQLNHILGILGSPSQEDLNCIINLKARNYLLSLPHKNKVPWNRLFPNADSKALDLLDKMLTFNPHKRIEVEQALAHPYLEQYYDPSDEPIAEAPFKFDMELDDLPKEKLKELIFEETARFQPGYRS
Summary of the method: (§1)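 Radioactive phosphorylation assays were run by an outsourced profiling service. Each of 31 human kinases was tested with inhibitor at 10 µM. Residual activity is expressed as a percentage of the mean activity in positive-control wells, which contained all reaction components except inhibitor plus DMSO as solvent control.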

[2] = target: Protein kinase C alpha type (Homo sapiens) (UniProt P17252); assay: Inhibition of human PKCalpha assessed as residual activity at 10 uM by KinaseProfiler assay; summary of the method: as §1
[3] = target: Glycogen synthase kinase-3 beta (Homo sapiens) (UniProt P49841); assay: Inhibition of human GSK3beta assessed as residual activity at 10 uM by KinaseProfiler assay; summary of the method: as §1
Sequence of Glycogen synthase kinase-3 beta (Homo sapiens) (P49841 whole entry, looked up): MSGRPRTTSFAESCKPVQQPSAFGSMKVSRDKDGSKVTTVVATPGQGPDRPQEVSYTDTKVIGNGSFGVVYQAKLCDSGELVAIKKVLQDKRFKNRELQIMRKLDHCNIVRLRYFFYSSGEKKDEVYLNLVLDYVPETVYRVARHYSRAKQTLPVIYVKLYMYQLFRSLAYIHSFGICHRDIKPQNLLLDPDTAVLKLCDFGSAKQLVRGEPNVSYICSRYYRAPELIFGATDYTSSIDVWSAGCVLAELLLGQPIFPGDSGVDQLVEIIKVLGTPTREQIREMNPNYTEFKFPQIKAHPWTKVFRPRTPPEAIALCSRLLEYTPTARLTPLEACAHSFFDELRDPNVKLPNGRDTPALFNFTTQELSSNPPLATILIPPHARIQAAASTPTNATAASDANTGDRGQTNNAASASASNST

[4] = target: Tyrosine-protein kinase Lyn (Homo sapiens) (UniProt P07948); assay: Inhibition of human Lyn assessed as residual activity at 10 uM by KinaseProfiler assay; summary of the method: as §1
Sequence of Tyrosine-protein kinase Lyn (Homo sapiens) (P07948 2-512 limits assumed): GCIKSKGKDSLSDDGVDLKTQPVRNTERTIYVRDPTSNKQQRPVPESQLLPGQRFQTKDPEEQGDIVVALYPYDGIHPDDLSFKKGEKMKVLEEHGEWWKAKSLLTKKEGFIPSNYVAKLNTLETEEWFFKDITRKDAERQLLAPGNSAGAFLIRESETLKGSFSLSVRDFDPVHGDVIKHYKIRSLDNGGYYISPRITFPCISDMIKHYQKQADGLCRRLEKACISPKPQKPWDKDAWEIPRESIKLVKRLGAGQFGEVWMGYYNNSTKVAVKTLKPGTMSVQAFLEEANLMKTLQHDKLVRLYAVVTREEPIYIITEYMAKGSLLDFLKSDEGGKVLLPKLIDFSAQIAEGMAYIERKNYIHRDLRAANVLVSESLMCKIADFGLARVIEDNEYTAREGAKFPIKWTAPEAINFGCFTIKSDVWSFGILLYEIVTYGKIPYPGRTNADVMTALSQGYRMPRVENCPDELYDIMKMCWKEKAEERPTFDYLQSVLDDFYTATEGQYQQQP

[5] = target: Mitogen-activated protein kinase 11 (Homo sapiens) (UniProt Q15759); assay: Inhibition of human SAPK2b assessed as residual activity at 10 uM by KinaseProfiler assay; summary of the method: as §1
Sequence of Mitogen-activated protein kinase 11 (Homo sapiens) (Q15759 whole entry): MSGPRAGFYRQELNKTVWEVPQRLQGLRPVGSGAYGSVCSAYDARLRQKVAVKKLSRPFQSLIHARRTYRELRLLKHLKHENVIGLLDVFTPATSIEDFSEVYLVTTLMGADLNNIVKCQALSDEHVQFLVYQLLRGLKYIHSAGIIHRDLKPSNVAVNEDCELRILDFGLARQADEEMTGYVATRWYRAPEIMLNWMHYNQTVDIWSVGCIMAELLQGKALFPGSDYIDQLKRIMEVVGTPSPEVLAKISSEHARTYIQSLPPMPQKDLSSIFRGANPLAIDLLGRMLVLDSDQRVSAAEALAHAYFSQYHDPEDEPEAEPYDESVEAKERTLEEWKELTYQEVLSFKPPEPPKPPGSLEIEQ

[6] = target: T1, Mitogen-activated protein kinase kinase kinase kinase 2 (Homo sapiens) (UniProt Q12851); assay: Inhibition of human GCK assessed as residual activity at 10 uM by KinaseProfiler assay; summary of the method: as §1
T1 sequence (whole entry): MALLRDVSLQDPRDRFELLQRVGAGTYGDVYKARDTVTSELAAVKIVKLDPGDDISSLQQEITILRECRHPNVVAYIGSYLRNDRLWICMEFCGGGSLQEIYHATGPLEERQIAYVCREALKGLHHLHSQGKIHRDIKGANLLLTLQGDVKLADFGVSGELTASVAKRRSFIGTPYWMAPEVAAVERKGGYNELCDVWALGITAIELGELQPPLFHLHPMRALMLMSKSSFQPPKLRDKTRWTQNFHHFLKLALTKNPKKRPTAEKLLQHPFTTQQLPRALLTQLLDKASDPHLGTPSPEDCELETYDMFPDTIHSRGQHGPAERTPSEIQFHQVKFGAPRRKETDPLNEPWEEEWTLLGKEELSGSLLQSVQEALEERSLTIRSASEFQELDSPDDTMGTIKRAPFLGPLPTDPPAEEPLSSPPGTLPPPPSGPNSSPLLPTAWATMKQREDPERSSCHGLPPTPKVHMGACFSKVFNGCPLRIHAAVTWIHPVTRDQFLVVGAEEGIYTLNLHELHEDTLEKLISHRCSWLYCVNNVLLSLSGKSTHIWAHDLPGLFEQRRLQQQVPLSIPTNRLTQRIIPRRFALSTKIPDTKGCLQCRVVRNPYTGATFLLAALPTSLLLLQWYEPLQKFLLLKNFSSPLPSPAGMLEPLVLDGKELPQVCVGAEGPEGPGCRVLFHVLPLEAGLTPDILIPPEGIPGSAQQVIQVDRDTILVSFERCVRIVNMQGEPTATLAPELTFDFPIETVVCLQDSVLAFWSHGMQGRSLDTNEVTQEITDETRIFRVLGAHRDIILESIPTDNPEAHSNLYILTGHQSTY

[7] = target: T2, Mitogen-activated protein kinase 12 (Homo sapiens) (UniProt P53778); assay: Inhibition of human SAPK3 assessed as residual activity at 10 uM by KinaseProfiler assay; summary of the method: as §1
T2 sequence (whole entry): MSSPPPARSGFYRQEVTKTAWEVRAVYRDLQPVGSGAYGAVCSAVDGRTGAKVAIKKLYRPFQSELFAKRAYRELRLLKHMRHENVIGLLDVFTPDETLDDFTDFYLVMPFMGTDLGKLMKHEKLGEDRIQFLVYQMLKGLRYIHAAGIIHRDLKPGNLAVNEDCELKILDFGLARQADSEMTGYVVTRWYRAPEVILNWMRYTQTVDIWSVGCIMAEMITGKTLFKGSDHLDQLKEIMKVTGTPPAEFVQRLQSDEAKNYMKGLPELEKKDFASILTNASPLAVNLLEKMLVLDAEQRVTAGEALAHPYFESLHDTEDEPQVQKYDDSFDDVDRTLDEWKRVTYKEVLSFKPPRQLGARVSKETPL

[8] = target: Mitogen-activated protein kinase 14 (Homo sapiens) (UniProt Q16539); assay: Inhibition of human SAPK2a assessed as residual activity at 10 uM by KinaseProfiler assay; summary of the method: as §1
Sequence of Mitogen-activated protein kinase 14 (Homo sapiens) (Q16539 whole entry): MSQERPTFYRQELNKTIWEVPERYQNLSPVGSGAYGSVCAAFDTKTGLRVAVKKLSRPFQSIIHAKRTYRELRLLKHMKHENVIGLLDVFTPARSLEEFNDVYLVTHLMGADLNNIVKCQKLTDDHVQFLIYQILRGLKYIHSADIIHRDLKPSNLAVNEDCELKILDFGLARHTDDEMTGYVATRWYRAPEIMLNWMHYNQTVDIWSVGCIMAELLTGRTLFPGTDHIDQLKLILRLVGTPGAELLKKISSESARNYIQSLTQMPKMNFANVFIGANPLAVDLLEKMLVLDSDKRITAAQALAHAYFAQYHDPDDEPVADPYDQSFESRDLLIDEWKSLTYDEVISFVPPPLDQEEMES

[9] = target: Casein kinase II subunit alpha (Homo sapiens) (UniProt P68400); assay: Inhibition of recombinant human CK2alpha assessed as inhibition of phosphorylation of GST-CS at 10 uM by Coomassie brilliant blue staining based autoradiography
[10] = target: Rho-associated protein kinase 2 (Homo sapiens) (UniProt O75116); assay: Inhibition of human ROCK2 assessed as residual activity at 10 uM by KinaseProfiler assay; summary of the method: as §1
Sequence of Rho-associated protein kinase 2 (Homo sapiens) (O75116 whole entry, looked up): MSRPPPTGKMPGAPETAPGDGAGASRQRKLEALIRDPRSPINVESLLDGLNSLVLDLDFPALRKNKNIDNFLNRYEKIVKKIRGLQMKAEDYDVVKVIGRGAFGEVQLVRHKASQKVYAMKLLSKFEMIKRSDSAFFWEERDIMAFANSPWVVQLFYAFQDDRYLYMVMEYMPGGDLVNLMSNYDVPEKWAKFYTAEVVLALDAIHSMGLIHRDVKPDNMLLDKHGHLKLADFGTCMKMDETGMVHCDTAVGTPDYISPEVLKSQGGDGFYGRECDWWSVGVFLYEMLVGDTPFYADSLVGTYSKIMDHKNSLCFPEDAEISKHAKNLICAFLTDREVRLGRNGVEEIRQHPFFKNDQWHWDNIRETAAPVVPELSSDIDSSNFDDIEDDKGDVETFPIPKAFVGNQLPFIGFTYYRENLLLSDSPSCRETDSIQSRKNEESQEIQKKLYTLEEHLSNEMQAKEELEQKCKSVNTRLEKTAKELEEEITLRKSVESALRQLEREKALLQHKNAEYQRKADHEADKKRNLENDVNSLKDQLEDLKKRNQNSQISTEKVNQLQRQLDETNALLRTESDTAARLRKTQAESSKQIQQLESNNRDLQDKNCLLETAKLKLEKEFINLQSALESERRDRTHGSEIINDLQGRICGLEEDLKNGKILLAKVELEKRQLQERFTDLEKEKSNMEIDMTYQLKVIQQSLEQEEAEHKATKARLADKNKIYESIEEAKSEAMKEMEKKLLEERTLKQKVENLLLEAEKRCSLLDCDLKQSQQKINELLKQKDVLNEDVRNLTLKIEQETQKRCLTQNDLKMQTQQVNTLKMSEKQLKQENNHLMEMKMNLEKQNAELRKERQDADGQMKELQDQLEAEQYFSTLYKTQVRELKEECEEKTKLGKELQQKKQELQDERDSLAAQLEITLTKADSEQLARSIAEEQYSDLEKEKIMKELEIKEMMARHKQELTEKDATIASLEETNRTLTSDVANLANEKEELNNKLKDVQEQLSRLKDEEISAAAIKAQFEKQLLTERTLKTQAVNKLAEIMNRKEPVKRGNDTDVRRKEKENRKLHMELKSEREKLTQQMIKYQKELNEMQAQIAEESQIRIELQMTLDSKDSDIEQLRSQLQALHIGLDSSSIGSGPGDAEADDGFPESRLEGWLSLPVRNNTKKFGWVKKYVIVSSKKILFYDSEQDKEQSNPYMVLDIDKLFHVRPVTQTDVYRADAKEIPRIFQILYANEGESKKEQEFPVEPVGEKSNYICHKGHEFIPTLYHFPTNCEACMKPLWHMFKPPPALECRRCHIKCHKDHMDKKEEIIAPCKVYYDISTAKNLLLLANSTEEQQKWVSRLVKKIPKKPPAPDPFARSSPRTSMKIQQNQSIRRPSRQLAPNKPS

[11] = target: Dual specificity tyrosine-phosphorylation-regulated kinase 2 (Homo sapiens) (UniProt Q92630); assay: Inhibition of human DYRK2 assessed as residual activity at 10 uM by KinaseProfiler assay
[12] = target: Mitogen-activated protein kinase 9 (Homo sapiens) (UniProt P45984); assay: Inhibition of human JNK2alpha2 assessed as residual activity at 10 uM by KinaseProfiler assay; summary of the method: as §1
Sequence of Mitogen-activated protein kinase 9 (Homo sapiens) (P45984 whole entry, looked up): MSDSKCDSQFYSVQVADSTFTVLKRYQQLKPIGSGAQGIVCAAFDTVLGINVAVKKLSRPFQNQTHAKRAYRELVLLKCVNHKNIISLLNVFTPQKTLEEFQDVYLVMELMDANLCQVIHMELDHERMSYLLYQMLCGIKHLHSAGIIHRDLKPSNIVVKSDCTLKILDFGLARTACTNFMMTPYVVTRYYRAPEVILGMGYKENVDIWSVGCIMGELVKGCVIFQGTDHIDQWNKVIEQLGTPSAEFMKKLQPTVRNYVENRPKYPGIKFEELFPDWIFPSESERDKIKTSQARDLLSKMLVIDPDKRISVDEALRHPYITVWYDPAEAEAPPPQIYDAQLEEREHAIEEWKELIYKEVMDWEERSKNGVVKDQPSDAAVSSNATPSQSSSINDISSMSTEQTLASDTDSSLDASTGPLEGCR

[13] = target: Tyrosine-protein kinase CSK (Homo sapiens) (UniProt P41240); assay: Inhibition of human CSK assessed as residual activity at 10 uM by KinaseProfiler assay; summary of the method: as §1
Sequence of Tyrosine-protein kinase CSK (Homo sapiens) (P41240 2-450 limits assumed): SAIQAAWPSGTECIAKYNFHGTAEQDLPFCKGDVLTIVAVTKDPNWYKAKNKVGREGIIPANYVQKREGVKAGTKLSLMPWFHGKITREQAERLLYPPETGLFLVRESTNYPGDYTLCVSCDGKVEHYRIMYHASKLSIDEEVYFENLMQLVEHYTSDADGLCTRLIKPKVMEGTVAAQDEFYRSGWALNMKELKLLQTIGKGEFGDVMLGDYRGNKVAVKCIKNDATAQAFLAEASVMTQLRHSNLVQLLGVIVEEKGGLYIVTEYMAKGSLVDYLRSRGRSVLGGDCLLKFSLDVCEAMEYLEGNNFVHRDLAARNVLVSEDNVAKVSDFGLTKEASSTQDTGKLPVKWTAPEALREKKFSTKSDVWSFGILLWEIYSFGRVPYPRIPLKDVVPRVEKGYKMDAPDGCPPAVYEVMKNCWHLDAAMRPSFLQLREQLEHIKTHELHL

[14] = target: T3, Serine/threonine-protein kinase Chk1 (Homo sapiens) (UniProt O14757); assay: Inhibition of human CHK1 assessed as residual activity at 10 uM by KinaseProfiler assay; summary of the method: as §1
T3 sequence (whole entry): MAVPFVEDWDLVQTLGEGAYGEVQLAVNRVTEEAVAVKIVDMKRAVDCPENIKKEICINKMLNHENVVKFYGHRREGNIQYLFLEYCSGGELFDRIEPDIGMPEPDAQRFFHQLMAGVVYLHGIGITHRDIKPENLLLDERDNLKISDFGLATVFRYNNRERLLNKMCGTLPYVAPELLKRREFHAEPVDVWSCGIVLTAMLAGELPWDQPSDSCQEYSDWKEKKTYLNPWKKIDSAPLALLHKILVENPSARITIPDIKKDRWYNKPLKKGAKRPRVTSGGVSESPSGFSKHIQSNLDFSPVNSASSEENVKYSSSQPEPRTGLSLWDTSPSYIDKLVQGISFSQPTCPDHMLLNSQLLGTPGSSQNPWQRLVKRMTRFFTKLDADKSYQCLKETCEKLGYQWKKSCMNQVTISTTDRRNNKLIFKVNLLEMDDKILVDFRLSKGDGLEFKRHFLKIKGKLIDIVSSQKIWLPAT

SK-HEP1 = assay: Cytotoxicity against human SKHEP1 cells assessed as cell viability at 10 uM after 24 hrs by MTT assay; format: functional, cell-based
AGS = assay: Cytotoxicity against human AGS cells assessed as cell viability at 10 uM after 24 hrs by MTT assay; format: functional, cell-based
Summary of the method: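 AGS and HepG2 kept in Modified Eagle's Medium with serum and antibiotics at 37 °C, 5% CO2. Seeded at 1 × 10⁴ cells/well and grown 24 h, then exposed for 24 h. MTT at 4 mg/mL final for 2 h, formazan dissolved in DMSO, A570. Quadruplicate.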

| SMILES | Activity [1] | Activity [2] | Activity [3] | Activity [4] | Activity [5] | Activity [6] | Activity [7] | Activity [8] | inhibition [9] | Activity [10] | Activity [11] | Activity [12] | Activity [13] | Activity [14] | Activity (SK-HEP1) | Activity (AGS) |
| --- | --- | --- | --- | --- | --- | --- | --- | --- | --- | --- | --- | --- | --- | --- | --- | --- |
| CCOC(=O)C1=C(C)N=c2s/c(=C\c3cc(O)c(O)c(O)c3)c(=O)n2C1c1ccc(Cl)cc1 (stereo not given) | 87% | 91% | 51% | 5% | 101% | 87% | 63% | 59% | Active | 108% | 118% | 92% | 54% | 127% | – | – |
| Brc1c(Br)c(Br)c2[nH]nnc2c1Br | 104% | 106% | 42% | 113% | 112% | 92% | 29% | 99% | – | 73% | 2% | 50% | 116% | 149% | Active | Active |
| CCOC(=O)C1=C(C)N=c2s/c(=C\c3ccc(O)c(O)c3)c(=O)n2C1c1ccc(Cl)cc1 (stereo not given) | 85% | 91% | 52% | 20% | 114% | 87% | 69% | 72% | Active | 89% | 14% | 91% | 82% | 117% | Active | Active |
